Published values gathered from unrelated publications.
Lines come from different studies, so protocols differ.
Target: Calcium/calmodulin-dependent protein kinase type 1B (PNCK, Homo sapiens, UniProt Q6P2M8)

CCc1ccccc1C(=O)Nc1n[nH]c2c(C)c(F)c(C3C(C#N)=C(C)N(C)C(C)=C3C#N)cc12 — remaining binding (cell-free assay, competition with immobilised ligand; 1 µM): 100%
N#CCCc1ccc2c(c1)-c1[nH]c3ccc([N+](=O)[O-])cc3c1CC(=O)N2 — remaining signal (cell-free assay; 0.5 µM): 107%
Nc1ncnc2occ(-c3ccc(NC(=O)Nc4cc(C(F)(F)F)ccc4F)cc3)c12 — remaining signal (cell-free assay; 20 µM): 0.5%
O=C(Nc1cnn(-c2csc(C(=O)NC3COC3)c2)c1)Nc1ccccc1Cl — remaining activity (enzyme activity, inhibitor; 5 µM): 92.1%
Cc1ccc(C(=O)Nc2ccc(CN3CCN(C)CC3)c(C(F)(F)F)c2)cc1C#Cc1cnc2cccnn12 — remaining signal (cell-free assay; 23.5 nM): 89%
CC(C)(O)[C@H]1CC[C@H](Nc2ccc3ncc(-c4cccc(C(F)(F)F)c4)n3n2)CC1 — remaining activity (enzyme activity, inhibitor; 1 µM): 100%
Cc1sc(C(=O)NC2COC2)cc1-n1cc(NC(=O)Nc2c(F)cccc2Cl)cn1 — remaining activity (enzyme activity, inhibitor; 10 µM): 74.1%
COc1cc(Cl)c(C(=O)N[C@@H](CN[C@H]2CC[C@@H](N)CC2)Cc2ccc(C#N)cc2)cc1-c1ccc(CN[C@H](C)c2ccc(C)cc2)o1 — remaining activity (enzyme activity, inhibitor; 1 µM): 98%
CN1CC(Oc2cnc(C#N)cc2-c2ccn3nc(NC(=O)C4CC4)cc3c2)C1 — inhibition (enzyme activity, inhibitor; 1 µM): -21%
CN(CCCC(F)(F)F)c1nccc(-c2cnn3ncccc23)n1 — remaining binding (binding; 1 µM): 100%
CN([C@@H]1CCc2c(CC(=O)O)c3ccccc3n2C1)S(=O)(=O)c1ccc(F)cc1 — remaining binding (cell-free assay, competition with immobilised ligand; 1 µM): 87%
